Measured values reported in ChEMBL document CHEMBL1136453, “New classes of antibacterial oxazolidinones with C-5, methylene O-linked heterocyclic side chains” (2003).
≈ marks a conversion by molar mass, not a printed value.

Assays:
[1] = test system: Staphylococcus aureus; assay: In vitro minimum inhibitory concentration against Staphylococcus aureus Oxford; type: functional
[2] = test system: Enterococcus faecalis; assay: In vitro minimum inhibitory concentration against Enterococcus faecalis; type: functional
In short: (§1)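 Agar dilution per NCCLS protocol with doubling dilutions from 128 to 0.008 mg/L, incubated at 37 °C. Strains came from an in-house culture collection. MIC reported in mg/L.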

[3] = test system: Staphylococcus aureus; assay: In vitro minimum inhibitory concentration against coagulase negative Staphylococcus aureus methicillin resistant (CNSMR); type: functional
[4] = test system: Staphylococcus aureus; assay: In vitro minimum inhibitory concentration against Staphylococcus aureus MRQR; type: functional
[5] = test system: Streptococcus pyogenes; assay: In vitro minimum inhibitory concentration against Streptococcus pyogenes penicillin sensitive; type: functional; in short: as §1
[6] = test system: Staphylococcus aureus; assay: In vivo antibacterial activity against Staphylococcus aureus after intravenous administration (10 mg/kg) in mice using (MTT) mouse thigh test
[7] = In vivo antibacterial activity against Staphylococcus aureus after intravenous administration (5 mg/kg) in mice using (MTT) mouse thigh test
[8] = Staphylococcus aureus, read-out: MIC

Structure (SMILES)	MIC [1]	MIC [2]	MIC [3]	MIC [4]	MIC [5]	MIC [1, 8]	Activity [6]	Activity [7]
O=C1O[C@@H](Cn2ccccc2=O)CN1c1ccc(C2=CCOCC2)c(F)c1	32 µg/mL (≈ 86.4 µM)	64 µg/mL (≈ 173 µM)	32 µg/mL (≈ 86.4 µM)	32 µg/mL (≈ 86.4 µM)	32 µg/mL (≈ 86.4 µM)			
O=C([C@@H](O)CO)N1CC=C(c2ccc(N3C[C@H](COc4cnsn4)OC3=O)cc2F)CC1		0.25 µg/mL (≈ 0.538 µM)	0.13 µg/mL (≈ 0.28 µM)	0.13 µg/mL (≈ 0.28 µM)	0.13 µg/mL (≈ 0.28 µM)	0.06 µg/mL (≈ 0.129 µM)	1.11	0.42
O=C1O[C@@H](COc2ccsn2)CN1c1ccc(C2=CCOCC2)c(F)c1		0.5 µg/mL (≈ 1.33 µM)	0.25 µg/mL (≈ 0.664 µM)	0.25 µg/mL (≈ 0.664 µM)	0.5 µg/mL (≈ 1.33 µM)	0.25 µg/mL (≈ 0.664 µM)	0.21	0.01
COC(=O)c1cc(OC[C@H]2CN(c3ccc(C4=CCOCC4)c(F)c3)C(=O)O2)no1		128 µg/mL (≈ 306 µM)	32 µg/mL (≈ 76.5 µM)	16 µg/mL (≈ 38.2 µM)	16 µg/mL (≈ 38.2 µM)	8 µg/mL (≈ 19.1 µM)		
O=C(CO)N1CC=C(c2ccc(N3C[C@H](COc4cnsn4)OC3=O)cc2F)CC1		0.25 µg/mL (≈ 0.575 µM)	0.25 µg/mL (≈ 0.575 µM)	0.25 µg/mL (≈ 0.575 µM)	0.25 µg/mL (≈ 0.575 µM)	0.13 µg/mL (≈ 0.299 µM)	1.21	0.78
O=C1O[C@@H](COc2ccon2)CN1c1cc(F)c(C2=CCN(Cc3nccs3)CC2)c(F)c1		2 µg/mL (≈ 4.22 µM)	1 µg/mL (≈ 2.11 µM)	1 µg/mL (≈ 2.11 µM)	1 µg/mL (≈ 2.11 µM)	0.5 µg/mL (≈ 1.05 µM)	0.28	0.07
O=C1O[C@@H](COc2ccon2)CN1c1ccc(C2=CCN(C(=S)CO)CC2)c(F)c1		0.5 µg/mL (≈ 1.15 µM)	0.25 µg/mL (≈ 0.577 µM)	0.5 µg/mL (≈ 1.15 µM)	0.25 µg/mL (≈ 0.577 µM)	0.25 µg/mL (≈ 0.577 µM)	0.07	-0.01
O=C(CO)N1CC=C(c2c(F)cc(N3C[C@H](COc4cnsn4)OC3=O)cc2F)CC1		0.5 µg/mL (≈ 1.11 µM)	0.25 µg/mL (≈ 0.553 µM)	0.25 µg/mL (≈ 0.553 µM)	0.25 µg/mL (≈ 0.553 µM)	0.13 µg/mL (≈ 0.287 µM)	1.72	1.05
O=C([C@@H](O)CO)N1CC=C(c2c(F)cc(N3C[C@H](CO)OC3=O)cc2F)CC1		1 µg/mL (≈ 2.51 µM)	0.25 µg/mL (≈ 0.628 µM)	0.5 µg/mL (≈ 1.26 µM)	0.5 µg/mL (≈ 1.26 µM)	0.25 µg/mL (≈ 0.628 µM)	1.01	0.59
CN1CC=C(c2c(F)cc(N3C[C@H](COc4ccon4)OC3=O)cc2F)CC1		4 µg/mL (≈ 10.2 µM)	2 µg/mL (≈ 5.11 µM)	2 µg/mL (≈ 5.11 µM)	1 µg/mL (≈ 2.56 µM)	2 µg/mL (≈ 5.11 µM)		
Cc1cccc(OC[C@H]2CN(c3ccc(C4=CCOCC4)c(F)c3)C(=O)O2)n1		> 128 µg/mL		> 128 µg/mL	> 128 µg/mL	> 128 µg/mL		
O=C1O[C@@H](COc2ccncc2)CN1c1ccc(C2=CCOCC2)c(F)c1		64 µg/mL (≈ 173 µM)	32 µg/mL (≈ 86.4 µM)	32 µg/mL (≈ 86.4 µM)	64 µg/mL (≈ 173 µM)	16 µg/mL (≈ 43.2 µM)		
O=C1O[C@@H](COc2cnccn2)CN1c1ccc(C2=CCOCC2)c(F)c1		2 µg/mL (≈ 5.39 µM)	1 µg/mL (≈ 2.69 µM)	1 µg/mL (≈ 2.69 µM)	1 µg/mL (≈ 2.69 µM)	1 µg/mL (≈ 2.69 µM)	0.35	0.22
O=C1O[C@@H](COc2cccc[n+]2[O-])CN1c1ccc(C2=CCOCC2)c(F)c1		> 128 µg/mL		> 128 µg/mL	> 128 µg/mL	> 128 µg/mL		
O=C1O[C@@H](COc2ccon2)CN1c1ccc(C2=CCN(CCO)CC2)c(F)c1		8 µg/mL (≈ 19.8 µM)	4 µg/mL (≈ 9.92 µM)	8 µg/mL (≈ 19.8 µM)	2 µg/mL (≈ 4.96 µM)	4 µg/mL (≈ 9.92 µM)		
Cc1cccnc1OC[C@H]1CN(c2ccc(C3=CCOCC3)c(F)c2)C(=O)O1		32 µg/mL (≈ 83.2 µM)	16 µg/mL (≈ 41.6 µM)	16 µg/mL (≈ 41.6 µM)	8 µg/mL (≈ 20.8 µM)	8 µg/mL (≈ 20.8 µM)		
O=C1O[C@@H](COc2ccccc2)CN1c1ccc(C2=CCOCC2)c(F)c1		> 128 µg/mL		> 128 µg/mL	> 128 µg/mL	> 128 µg/mL		
Cc1nnc(OC[C@H]2CN(c3ccc(C4=CCOCC4)c(F)c3)C(=O)O2)o1		8 µg/mL (≈ 21.3 µM)	8 µg/mL (≈ 21.3 µM)	4 µg/mL (≈ 10.7 µM)	8 µg/mL (≈ 21.3 µM)	4 µg/mL (≈ 10.7 µM)		
O=C1O[C@@H](COc2cccnn2)CN1c1ccc(C2=CCOCC2)c(F)c1		4 µg/mL (≈ 10.8 µM)	2 µg/mL (≈ 5.39 µM)	2 µg/mL (≈ 5.39 µM)	2 µg/mL (≈ 5.39 µM)	2 µg/mL (≈ 5.39 µM)		
Cc1cc(OC[C@H]2CN(c3ccc(C4=CCOCC4)c(F)c3)C(=O)O2)no1		4 µg/mL (≈ 10.7 µM)	2 µg/mL (≈ 5.34 µM)	2 µg/mL (≈ 5.34 µM)	4 µg/mL (≈ 10.7 µM)	1 µg/mL (≈ 2.67 µM)	-0.45	
N#CCCS(=O)(=O)C[C@H](O)C(=O)N1CC=C(c2c(F)cc(N3C[C@H](COc4ccon4)OC3=O)cc2F)CC1		1 µg/mL (≈ 1.77 µM)	0.5 µg/mL (≈ 0.883 µM)	0.5 µg/mL (≈ 0.883 µM)	0.5 µg/mL (≈ 0.883 µM)	0.25 µg/mL (≈ 0.441 µM)		
